Results as given in ChEMBL document CHEMBL2406960, “Epimeric methylsulfinyladenosine derivatives from the marine ascidian Herdmania momus” (Bioorg Med Chem Lett, 2013).

Experiments:
[1] = system: rhinovirus B14; experiment: Antiviral activity against Human rhinovirus 14 infected in human HeLa cells assessed as inhibition of virus-induced cytopathic effect by MTT assay; type: functional, organism-based; settings: Rhinovirus B
Outline: (§1)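 Confluent HeLa monolayers, in duplicate, got samples (20 mg/mL DMSO stock) diluted in MEM/2% FBS, then virus at 200 CCID50 per well, and were incubated under CO2. Protection was read by MTT and by microscopic inspection. EC50 was the concentration protecting 50% of cells from virus-induced cytotoxicity.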

[2] = system: Coxsackievirus B3; experiment: Antiviral activity against Human coxsackievirus B3 infected in human HeLa cells assessed as inhibition of virus-induced cytopathic effect by MTT assay; type: functional, organism-based; settings: Enterovirus B; outline: as §1
[3] = Antiviral activity against Human rhinovirus 17 infected in human HeLa cells assessed as inhibition of virus-induced cytopathic effect by MTT assay; type: functional, cell-based, Human rhinovirus B17; settings: Rhinovirus B; outline: as §1
[4] = system: Poliovirus 3; experiment: Antiviral activity against Human poliovirus 3 infected in human HeLa cells assessed as inhibition of virus-induced cytopathic effect by MTT assay; type: functional, organism-based; settings: Enterovirus C
Outline: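 Confluent HeLa cells in 96-well plates, in duplicate; samples (20 mg/mL DMSO stock) diluted in MEM/2% FBS, then virus added at 200 CCID50 per well; incubated in CO2 incubator. Protection of cells from virus cytopathic effect read by MTT absorbance and microscopy; EC50 = concentration protecting 50% of cells. Cytotoxicity on mock-infected cells, CC50 = 50% absorbance reduction.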

[5] = system: Coxsackievirus B1; experiment: Antiviral activity against Human coxsackievirus B1 infected in human HeLa cells assessed as inhibition of virus-induced cytopathic effect by MTT assay; type: functional, organism-based; settings: Enterovirus B; outline: as §1
[6] = Cytotoxicity against human HeLa cells by MTT assay; type: cell-based
Outline: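 Mock-infected confluent HeLa cells were treated in duplicate with samples (20 mg/mL DMSO stock) diluted in MEM/2% FBS and incubated under CO2. Viability was read by MTT plus microscopy. CC50 was the concentration that cut mock-infected control absorbance by 50%.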

[7] = Antiviral activity against Human rhinovirus 71 infected in human HeLa cells assessed as inhibition of virus-induced cytopathic effect by MTT assay; type: functional, cell-based, Human rhinovirus A71; settings: Rhinovirus A; outline: as §1

C[S+]([O-])C[C@H]1O[C@@H](n2cnc3c(N)ncnc32)[C@H](O)[C@@H]1OC(=O)c1c[nH]c2cc(Br)c(O)cc12 (some centres undefined)
> 100 µg/mL: EC50 [1] | EC50 [2] | EC50 [3] | EC50 [4] | EC50 [5] | CC50 [6] | EC50 [7]

C[S+]([O-])C[C@H]1O[C@@H](n2cnc3c(N)ncnc32)[C@H](OC(=O)c2c[nH]c3cc(Br)c(O)cc23)[C@@H]1O (mixture of isomers)
> 100 µg/mL: EC50 [1] | EC50 [2] | EC50 [3] | EC50 [4] | EC50 [5] | CC50 [6] | EC50 [7]
